M4 PAM – human M4 muscarinic receptor positive allosteric modulators, primary screen, CHO-K1 cells, Fluo-8 calcium fluorescence | 360,000 tested, 0.4% active | AID 624126, 2012 | activation, % at 3 µM | CHO-K1 hM4/Gqi5, ACh EC20; 0% = ACh EC20, 100% = maximal ACh;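 active means activation above its plate's cutoff, the mean activation of sample wells plus 3 SD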
M4 antag – human M4 muscarinic receptor antagonists, primary screen, CHO cells, Fluo-8 calcium fluorescence. Muscarinic acetylcholine receptor M4 (Homo sapiens), P08173. CHO-hM4 cells, ACh EC80. inhibition, % at 3 µM. 360,000 tested, 0.73% active. AID 624125, 2012;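 active means inhibition above its plate's cutoff, the mean inhibition of sample wells plus 3 SD, cut at about 27% in these data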
M5 ag – human M5 muscarinic receptor agonists, primary screen, CHO-K1 cells, Fluo-8 calcium fluorescence. AID 624037, 2012. activation, % at 3 µM. CHO-K1 hM5 cells; 0% DMSO wells, 100% maximal acetylcholine response. 360,000 tested, 0.19% active. Muscarinic acetylcholine receptor M5 (Homo sapiens), P08912;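 active means activation above the run's mean over test compounds plus 3 SD, cut at about 23% in these data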;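 further: signal is peak over basal fluorescence ratio across the kinetic read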
Target sequence (P08912 whole entry, looked up): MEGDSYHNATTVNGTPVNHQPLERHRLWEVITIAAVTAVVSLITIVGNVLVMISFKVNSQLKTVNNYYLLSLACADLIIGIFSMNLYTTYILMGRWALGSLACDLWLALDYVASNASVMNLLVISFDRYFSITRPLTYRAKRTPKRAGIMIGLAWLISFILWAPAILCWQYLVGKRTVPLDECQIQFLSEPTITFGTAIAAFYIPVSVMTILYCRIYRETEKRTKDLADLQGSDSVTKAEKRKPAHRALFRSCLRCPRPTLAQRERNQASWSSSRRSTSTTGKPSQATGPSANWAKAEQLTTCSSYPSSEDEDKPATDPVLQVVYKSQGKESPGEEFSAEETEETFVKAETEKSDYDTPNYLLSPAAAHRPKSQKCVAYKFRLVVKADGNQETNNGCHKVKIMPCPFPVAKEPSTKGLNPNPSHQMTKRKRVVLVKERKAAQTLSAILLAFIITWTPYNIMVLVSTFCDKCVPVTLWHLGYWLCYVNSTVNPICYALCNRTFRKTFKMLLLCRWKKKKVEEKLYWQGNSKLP
M5 antag – human M5 muscarinic receptor antagonists, primary screen, CHO cells, Fluo-8 calcium fluorescence. Muscarinic acetylcholine receptor M5 (Homo sapiens), P08912. AID 624040, 2012. CHO-hM5 cells, ACh EC80. 360,000 tested, 0.59% active. inhibition, % at 3 µM;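 active means inhibition above a per-plate cutoff, the mean of that plate's test compounds plus 3 SD, cut at about 27% in these data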
M5 PAM – human M5 muscarinic receptor positive allosteric modulators, primary screen, CHO-K1 cells, Fluo-8 calcium fluorescence; Muscarinic acetylcholine receptor M5 (Homo sapiens), P08912; CHO-K1 hM5, ACh EC20 PAM; 0% = ACh EC20, 100% = ACh EC100; activation, % at 3 µM; 360,000 tested, 0.3% active;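 active means activation above the run cutoff, the mean activation of all test compounds plus 3 SD, cut at about 18% in these data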
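System: CHO-K1 hM5 cells. Reagent: acetylcholine, EC20 level. Compound dosing: single dose, 3 µM nominal final test concentration. Timing: Post-acetylcholine fluorescence recording 140 s. Detection: Fluo-8 calcium fluorescence. Read-out: % activation, ACh-normalized. Benchmarks: ACh EC20 and EC100 wells. Repeats: singlicate, one well per test compound.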
M4 ag – human M4 muscarinic receptor agonists, primary screen, CHO-K1 cells, Fluo-8 calcium fluorescence; Muscarinic acetylcholine receptor M4 (Homo sapiens), P08173; CHO-K1 hM4/Gqi5; vehicle 0%, full acetylcholine response 100%; activation, % at 3 µM; 360,000 tested, 0.14% active;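 active means activation above the run mean over all test wells plus 3 SD, cut at about 32% in these data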;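 further: peak over basal fluorescence ratio per well then scaled between controls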
Large screens that a line does not name were inactive; ! = repeats disagree. A selection: hits, their analogues and other compounds. The true share with any hit is near 1.9%.

COc1ccc(N=c2scc(-c3ccc(OC)cc3)n2CCO)cc1	none
CCOC(=O)CCc1nn(C)c(=O)c2ccccc12	M5 antag 66.6
CC1CCCN(c2ccc(C(=O)OCn3nnc4ccccc4c3=O)cc2[N+](=O)[O-])C1 (stereo not drawn)	none
Nc1nonc1NN=C1CCCCC1	M5 PAM 20.9
CC(=O)C1(O)CCC2C3CC(C)C4=CC(=O)CCC4(C)C3CCC21C (stereo not drawn)	M4 antag 44
COc1ccccc1-c1cc(C2CC2)nc(N)c1C#N	none
COc1ccc(C(=O)n2cnc3ccccc32)cc1	M4 PAM 14
COc1cc(N(Cc2ccccc2)Cc2ccccc2)c2ncn(C(C)C)c2c1	none
O=C(CSc1nncs1)Nc1cc(S(=O)(=O)N2CCOCC2)ccc1N1CCCC1	none
CCCCn1c(N)c(N(CCC(C)C)C(=O)CSc2nc3ccccc3n2C)c(=O)[nH]c1=O	M5 PAM 21
C[C@H]1c2cccc(O)c2C(O)=C2C(=O)[C@]3(O)C(O)=C(C(N)=O)C(=O)[C@@H](N(C)C)[C@@H]3[C@@H](O)[C@@H]21	M5 ag 27
COC(=O)c1cc(NC(=O)Cn2c(=O)cnc3ccccc32)cc(C(=O)OC)c1	M5 PAM 20
O=C(O)c1ccccc1NS(=O)(=O)c1ccc(NN=Cc2ccccc2F)c([N+](=O)[O-])c1	M4 PAM 23.7
Nc1ccc(O)c(-c2nc3ccccc3s2)c1	none
COc1cccc(CNC(=O)Cn2nc(C)c([N+](=O)[O-])c2C)c1	M5 PAM 21
CCOc1ccc(-c2c(C(=O)N/N=C(\C)c3cccnc3)nnn2-c2nonc2N)cc1	M5 PAM 20
CCOC(=O)C1CCN(c2cc3c(cc2NC(=O)c2ccccc2OCC)n(C)c(=O)n3C)CC1	M5 antag 33.9
CCC(=O)N1CCCc2cc(S(=O)(=O)N3CCN(c4ncccn4)CC3)ccc21	none
O=C(NN=C1CCCC1)c1sc2ccccc2c1Cl	none
S=c1nc(C2CC2)[nH]c2ccccc12	none
CCOC(=O)c1ccc(NC(=S)NCCc2ccccc2F)cc1	M4 antag 28.6, M5 antag 29.9
Cc1nc2ccccc2nc(C)c1=NOCc1ccc(C#N)cc1	M4 PAM 19
Cc1nnc(SCc2c(Cl)cccc2[N+](=O)[O-])s1	M5 PAM 20.3
O=C(COC(=O)C1CCCC1)NCc1ccc(Cl)cc1	none
CCn1c(SCC(=O)NC2CCCCC2)nnc1C(CO)NC(=O)c1ccccc1 (stereo not drawn)	none
COC(c1ccccc1)c1nnc(CCC(=O)NCCc2ccc(Cl)cc2)o1 (stereo not drawn)	none
C(=C\c1ccccc1)/CN1CCN(C(c2ccnc3ccccc23)c2nnnn2C2CCCC2)CC1 (stereo not drawn)	M4 antag 31, M5 antag 86
CN(C(=O)Cn1nc(C(=O)O)c2ccccc2c1=O)C1(C#N)CCCCC1	M4 PAM 23
CCCCNC(=O)C1c2ccccc2OCC(=O)N1Cc1ccc2c(c1)OCO2 (stereo not drawn)	none
S=C(NCCc1ccccc1)N1CCCC1	none
O=C(NC(=S)NN1CCCCC1c1cccnc1)c1ccc(Cl)cc1Cl (stereo not drawn)	M5 PAM 22
Cc1ccccc1C[n+]1cccc2ccccc21	none
O=C1CCCN1CCCNCC(O)c1ccccc1 (stereo not drawn)	none
Cc1ccc(NC(=O)C2CCN(C(=O)c3cccs3)CC2)cc1	none
Cc1ccsc1C(=O)NNC(=O)CCN1CCN(c2ccccc2)CC1	M4 PAM 23
CN(C)c1ccc(/C=C/c2ccc3ccccc3n2)cc1	none
O=C(O)c1ccccc1COc1ccccc1Cl	none
NC(=O)c1ccc(NC(=O)C2CC2)cc1	M4 PAM 22
CC(=O)N1CCN(Cc2nc3cc(NC(=O)c4ccccc4)ccc3n2C)CC1	none
CCOC(=O)C1CCN(c2cc3c(cc2NC(=O)c2ccccc2Cl)n(C)c(=O)n3C)CC1	none
O=C1/C(=C/c2ccc(F)c(F)c2)CSc2sccc21	M4 PAM 37
COc1cc2c(cc1OC)C(c1cccc(Br)c1)NC(=O)C2 (stereo not drawn)	M5 PAM 24
CC12CCC(=O)C=C1CCC1C2CCC2(C)C(c3csc(N)n3)CCC12 (stereo not drawn)	M4 antag 47
O=C(CN1C(=O)c2cccc([N+](=O)[O-])c2C1=O)OCC(=O)N1CCCCC1	none
O=C(CC[C@H]1O[C@@H](n2ccc(=O)[nH]c2=O)[C@H](O)[C@@H]1O)N1CCN(c2ccccn2)CC1	M4 PAM 21
O=C(NC1CCCCC1)N1CCC(c2nc(-c3ccc(S(=O)(=O)N4CCCC4)cc3)no2)CC1	none
CCN(CC)c1ccc(C=C2SC(=S)NC2=O)cc1	M5 ag 72, M5 antag 35
COCCn1c(=NC(=O)/C=C/c2cccs2)sc2cc(NC(C)=O)ccc21	M4 PAM 21
C[N+](C)(C)c1ccc(/C=N/Nc2nc(Cl)c(C#N)c(Cl)c2Cl)cc1	M5 ag 32
CC1CCCN(c2ccc(C(=O)OCC(=O)N3c4ccccc4Sc4ccccc43)cc2[N+](=O)[O-])C1 (stereo not drawn)	M4 antag 30
O=C(O)c1ccc2c(c1)C(=O)N(CCC1=CCCCC1)C2=O	none
CCc1n[nH]c(=O)n1Cn1c(CC)n[nH]c1=O	none
CN1C(=O)c2cccc(NC(=O)C3CCCCC3)c2C1=O	M4 PAM 18.9
CCCCn1c(N)c(N(CCC(C)C)C(=O)COC(=O)c2ccc3ccccc3c2)c(=O)[nH]c1=O	M4 PAM 23
Cc1nc(SCC(=O)NC2CCCC2)c2oc3ccccc3c2n1	none
Nc1[nH]c(C(=O)c2ccccc2)c(-c2ccc(F)cc2)c1C(=O)NCCc1c[nH]c2ccccc12	none

Bioassay records from PubChem BioAssay.
